Here are results for four compounds from ChEMBL document CHEMBL4251709, “Synthesis, Biological Investigation, and Structural Revision of Sielboldianin A” (J Nat Prod, 2018).

Broadly, the IC50 is the concentration that inhibits the measured activity by half.

One assay deals with K562. In words: Cytotoxicity against human K562 cells assessed as inhibition of cell growth after 5 days by MTT assay. Conditions: K562, 120 h. Format: cell-based. The method, boiled down: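 K562 cells kept in antibiotic-free RPMI with 2-mercaptoethanol (2 μM), L-glutamine (2 mM) and 10% FCS. 100 μL of cells at 40 000 cells/mL were mixed with 100 μL of serially diluted compound (DMSO stock) in medium, with a drug-free control. Incubation 5 days, 37 °C, 5% CO2. MTT (3 mg/mL) for 3 h, formazan taken up in DMSO, read at 540 and 690 nm. IC50 as % of control growth, three experiments.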
A general note: Formazan colour is commonly taken as a measure of viable cells.

Assay [1] deals with HepG2. In words: Antioxidant activity in human HepG2 cells assessed as inhibition of ABAP-induced peroxyl radical generation incubated for 60 mins measured for 60 mins by DCFH-DA probe based fluorescence assay. Format: functional, cell-based. Conditions: HepG2, 1 h. The gist of the method: (§1)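 HepG2 cells grown in MEM Earle's with gentamycin, L-alanyl-L-glutamine, nonessential amino acids, sodium pyruvate and 10% FBS at 37 °C, 5% CO2. 80 000 cells per well were seeded 24 h ahead, ~50% confluent at testing. Sesquiterpenoids were dissolved in DMSO, giving 1% DMSO final in all wells including controls. IC50 from dose–response Hill-slope fit, three experiments, mean ± SD.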

Assay [2] relates to HepG2. In words: Antioxidant activity in human HepG2 cells assessed as inhibition of cumene hydroperoxide-mediated lipid peroxidation incubated for 60 mins followed by cumOOH addition for 60 mins measured for 60 mins by C11-BODIPY probe based fluorescence assay. Format: functional, cell-based. To be noted: HepG2, 1 h. The gist of the method:
as §1

For the compound `CC(C)=CCC[C@](C)(O)c1ccc(C)cc1`, the figures for the IC50 in the assay with K562, in the assay on HepG2 [1] and in the assay on HepG2 [2] were above 50 µM, above 100 µM and above 100 µM, respectively.
Regarding `Cc1ccc([C@]2(C)CC[C@@H](C(C)(C)O)O2)cc1O`, the values for the concentration for half-maximal inhibition (IC50) with K562, with HepG2 [1] and with HepG2 [2] were above 50 µM, 18 µM and 31 µM, respectively.
The matching figures for `Cc1ccc([C@]2(C)CC[C@@H](C(C)(C)O)O2)cc1`: above 50 µM, above 100 µM and above 100 µM.
The matching figures for `O=c1c(O)c(-c2ccc(O)c(O)c2)oc2cc(O)cc(O)c12` [QUERCETIN]: 2.5 µM, 65 µM and 12 µM.
